In ChEMBL document CHEMBL1129933, “Tyrosine kinase inhibitors. 6. Structure-activity relationships among N- and 3-substituted 2,2'-diselenobis(1H-indoles) for inhibition of protein tyrosine kinases and comparative in vitro and in vivo studies against selected sulfur congeners” (J Med Chem, 1997):
pIC50, pKi: −log10 of the molar value.

Key:
A-431 [1] = experiment: In vivo activity against human A431 epidermoid xenograft, net cell kill at 9 mg/kg administered subcutaneously for 1-27 days; format: functional; details: route subcutaneous
How it was run: (§1)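 Nude mice (NCr nu/nu), 18-22 g, randomized, implanted sc in the right axilla with serially passaged A431 tumor fragments on day 0. Dosing was by ip bolus or continuous sc Alzet miniosmotic pump infusion, by average cage weight. Vehicle was distilled H2O or 10% DMA in 50 mM lactic acid buffer, pH 4.0, depending on compound. Net cell kill = net log reduction in tumor burden between first and last treatments.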

[2] = biological target: T1, Epidermal growth factor receptor (Homo sapiens, UniProt P00533); experiment: Inhibition of epidermal growth factor receptor (EGFr) using peptide substrate
T1 sequence (P00533 whole entry): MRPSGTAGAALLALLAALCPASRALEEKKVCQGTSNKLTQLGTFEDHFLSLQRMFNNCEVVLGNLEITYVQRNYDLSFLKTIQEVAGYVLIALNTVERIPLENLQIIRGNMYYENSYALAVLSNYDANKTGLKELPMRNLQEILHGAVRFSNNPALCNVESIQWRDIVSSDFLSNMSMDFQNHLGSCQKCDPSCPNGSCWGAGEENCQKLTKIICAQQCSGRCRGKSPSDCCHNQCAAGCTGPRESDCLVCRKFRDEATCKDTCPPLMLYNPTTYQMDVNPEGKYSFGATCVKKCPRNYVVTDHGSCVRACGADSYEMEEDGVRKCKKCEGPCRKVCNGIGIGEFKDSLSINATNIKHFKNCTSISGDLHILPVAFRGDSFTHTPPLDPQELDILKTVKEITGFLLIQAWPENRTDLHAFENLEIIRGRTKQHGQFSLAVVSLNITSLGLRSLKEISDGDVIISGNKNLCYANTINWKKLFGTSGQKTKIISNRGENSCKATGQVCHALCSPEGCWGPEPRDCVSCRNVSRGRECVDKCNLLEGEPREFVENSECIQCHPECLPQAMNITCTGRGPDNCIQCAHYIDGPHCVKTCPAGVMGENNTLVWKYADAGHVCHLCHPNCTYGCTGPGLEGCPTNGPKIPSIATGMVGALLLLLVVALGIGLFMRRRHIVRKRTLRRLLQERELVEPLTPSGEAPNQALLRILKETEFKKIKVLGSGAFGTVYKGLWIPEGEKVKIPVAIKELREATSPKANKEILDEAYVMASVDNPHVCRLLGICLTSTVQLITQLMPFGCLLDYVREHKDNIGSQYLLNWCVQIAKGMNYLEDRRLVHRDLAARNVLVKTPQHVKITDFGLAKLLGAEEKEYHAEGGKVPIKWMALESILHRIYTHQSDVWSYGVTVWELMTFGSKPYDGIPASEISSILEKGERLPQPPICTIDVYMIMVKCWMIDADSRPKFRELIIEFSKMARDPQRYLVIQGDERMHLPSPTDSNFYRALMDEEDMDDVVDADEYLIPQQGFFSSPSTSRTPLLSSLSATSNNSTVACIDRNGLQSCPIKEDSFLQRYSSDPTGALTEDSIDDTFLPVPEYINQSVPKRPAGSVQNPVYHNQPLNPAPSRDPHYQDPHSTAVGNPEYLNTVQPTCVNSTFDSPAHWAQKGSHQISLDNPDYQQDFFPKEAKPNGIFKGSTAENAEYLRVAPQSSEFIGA
How it was run: (§2)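 EGFr came from membrane vesicles shed by human A431 carcinoma cells. Activity was measured as 32P-phosphate transfer from ATP into a TCA-precipitable glutamate/tyrosine (4:1) random copolymer. ATP or peptide polymer substrate was varied. Ki was obtained by nonlinear regression with Cleland's equations, comparing slope and intercept determinations to assign the inhibition type.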

Colon 26 [3] = experiment: In vivo activity against murine colon 26, weight change after 0.75 mg/kg ip dose at 4 hour intervals 3x a day for 9 days; format: functional, Mus musculus; details: route intraperitoneal
How it was run: (§3)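 Murine tumours were maintained by serial transplantation (~30 mg fragments every 2 weeks): B16 in C57BL/6 and colon 26 in BALB/c. They were tested in F1 hosts, B6C3F1 for B16 and CD2F1 for colon 26, weighing 18-22 g. Treatment was ip daily or q4h ×3 for 9 days. Weight change was the difference between mean group weights on the last and first treatment days, from life-span assays.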

M5076 = experiment: In vivo activity against murine M5076 sarcoma, weight change after 3.0 mg/kg ip dose at 4 hour intervals 3x a day for 9 days; format: functional, Mus musculus; details: route intraperitoneal
How it was run: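 M5076 sarcoma was serially transplanted in C57BL/6 mice and tested in B6C3F1 mice (18-22 g) given ip q4h ×3 daily for 9 days. Weight change was taken as the maximum treatment-related weight loss in the growth-delay assay.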

MCF7 [4] = experiment: In vivo activity against human MCF-7 xenograft, weight change after 3.0 mg/kg ip dose at 4 hour intervals 3x a day for 5-11 days; format: functional, organism-based; set-up: dose 3 mg/kg
How it was run: (§4)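 MCF-7 breast carcinoma xenografts were serially passaged in nude mice (NCr nu/nu) and implanted in randomized 18-22 g mice on day 0. Dosing was ip bolus, either daily or q4h ×3 daily, with vehicle of distilled H2O or 10% DMA in 50 mM lactic acid buffer, pH 4.0. Weight change was taken as the maximum treatment-related loss.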

B16 [5] = experiment: In vivo activity against murine B16 melanoma, net cell kill at 0.75 mg/kg administered intraperitoneally at 4 hour intervals 3x a day for 9 days; format: functional, Mus musculus; details: route intraperitoneal
How it was run: (§5)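 Tumors were passaged in C57BL/6 mice; B6C3F1 mice (18-22 g, randomized) were implanted on day 0 ip with counted tumor cells or sc with fragments. Dosing was ip bolus, daily or q4h ×3 daily, by average cage weight. Vehicle was distilled H2O or 10% DMA in 50 mM lactic acid buffer, pH 4.0. Net cell kill = log reduction in tumor burden between first and last treatments.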

B16 [6] = experiment: In vivo activity against murine B16 melanoma, weight change after 3.0 mg/kg i.p. dose for 9 days; format: functional, Mus musculus; details: route intraperitoneal; how it was run: as §3
[7] = Inhibition of RNA synthesis; format: functional
How it was run: (§6)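 Log-phase cells were drug-treated for 2 h, then exposed for 2 h to 1 µM [methyl-3H]thymidine (DNA), [5-3H]uridine (RNA) or (S)-[4,5-3H]leucine (protein), each at 1 µCi/nmol. Cells were trypsinized into ice-cold 15% TCA, and precipitates were collected on glass-fibre filters, washed, and counted by scintillation.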

A-431 [8] = experiment: In vivo activity against human A431 epidermoid xenograft, net cell kill at 10 mg/kg administered subcutaneously for 9-15 days; format: functional; details: route subcutaneous; how it was run: as §1
MCF7 [9] = experiment: In vivo activity against human MCF-7 xenograft, tumor growth delay (T-C) at 12.0 mg/kg ip dose for 5-11 days; details: route intraperitoneal
A-431 [10] = experiment: In vivo activity against human A431 epidermoid xenograft, tumor growth delay (T-C) at 10 mg/kg administered subcutaneously for 9-15 days; details: route subcutaneous
B16 [11] = experiment: In vivo activity against murine B16 melanoma, net cell kill at 3.0 mg/kg ip dose for 9 days; format: functional, Mus musculus; details: route intraperitoneal; how it was run: as §5
C6 [12] = experiment: In vivo activity against C6 glioma xenograft, weight change after 5 mg/kg ip dose for 9 days; format: functional, organism-based; set-up: dose 5 mg/kg
How it was run: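 Nude mice (NCr nu/nu, 18-22 g) implanted sc in the right axilla with serially passaged C6 glioma fragments on day 0, randomized, and dosed ip by bolus on days 1-9 based on average cage weight. Vehicle was distilled H2O or 10% DMA in 50 mM lactic acid buffer, pH 4.0, depending on compound. Weight change was taken as the maximum treatment-related weight loss.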

[13] = biological target: Platelet-derived growth factor receptor beta (Mus musculus, UniProt P05622); experiment: Inhibition of platelet-derived growth factor receptor (PDGFr) autophosphorylation; format: functional
Sequence of Platelet-derived growth factor receptor beta (P05622 whole entry): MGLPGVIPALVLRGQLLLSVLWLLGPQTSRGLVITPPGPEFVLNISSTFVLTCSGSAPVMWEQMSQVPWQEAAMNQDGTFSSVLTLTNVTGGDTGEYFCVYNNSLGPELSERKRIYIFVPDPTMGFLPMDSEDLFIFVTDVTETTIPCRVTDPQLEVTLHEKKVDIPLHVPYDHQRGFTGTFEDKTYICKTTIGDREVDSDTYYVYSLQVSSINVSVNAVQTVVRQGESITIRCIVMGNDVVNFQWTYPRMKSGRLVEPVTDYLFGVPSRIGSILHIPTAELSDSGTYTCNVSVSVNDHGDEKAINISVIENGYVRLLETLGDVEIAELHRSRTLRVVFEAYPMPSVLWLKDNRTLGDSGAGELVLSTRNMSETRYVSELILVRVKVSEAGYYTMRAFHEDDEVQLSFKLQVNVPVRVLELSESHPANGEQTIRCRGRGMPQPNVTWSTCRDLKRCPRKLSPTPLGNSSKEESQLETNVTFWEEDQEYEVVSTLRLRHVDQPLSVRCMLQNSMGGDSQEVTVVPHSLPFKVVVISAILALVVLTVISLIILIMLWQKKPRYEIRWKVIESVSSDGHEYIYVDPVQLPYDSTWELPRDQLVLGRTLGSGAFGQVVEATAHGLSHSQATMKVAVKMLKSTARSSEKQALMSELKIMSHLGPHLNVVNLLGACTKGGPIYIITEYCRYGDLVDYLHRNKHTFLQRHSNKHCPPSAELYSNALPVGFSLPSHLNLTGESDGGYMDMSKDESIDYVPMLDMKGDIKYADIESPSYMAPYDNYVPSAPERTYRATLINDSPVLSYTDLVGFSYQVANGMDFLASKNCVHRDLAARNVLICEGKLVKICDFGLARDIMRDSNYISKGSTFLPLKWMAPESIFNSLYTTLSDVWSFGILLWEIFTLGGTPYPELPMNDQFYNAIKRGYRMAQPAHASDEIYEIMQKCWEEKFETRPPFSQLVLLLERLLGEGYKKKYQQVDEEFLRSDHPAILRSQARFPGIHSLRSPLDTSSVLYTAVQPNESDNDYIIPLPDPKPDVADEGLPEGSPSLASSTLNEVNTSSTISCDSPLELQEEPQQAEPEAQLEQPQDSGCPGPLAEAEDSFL
How it was run: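 Swiss 3T3 fibroblasts were treated 2 h with a range of compound concentrations, then stimulated 5 min with growth factor. Receptor tyrosine phosphorylation was assessed by cell extraction and western blotting.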

[14] = biological target: T1, Epidermal growth factor receptor; experiment: Inhibition of epidermal growth factor receptor (EGFr) using ATP substrate; how it was run: as §2
Colon 26 [15] = experiment: In vivo activity against murine colon 26, net cell kill at 0.75 mg/kg ip dose at 4 hour intervals 3x a day for 9 days; format: functional, Mus musculus; details: route intraperitoneal
How it was run: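 Colon 26 was passaged in BALB/c mice; tested in CD2F1 mice (18-22 g, randomized) implanted on day 0 ip with counted cells or sc with fragments. Dosing was ip bolus, daily or q4h ×3 daily, by average cage weight. Vehicle was distilled H2O or 10% DMA in 50 mM lactic acid, pH 4.0. Net cell kill = log tumor-burden reduction between first and last treatments.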

A-431 [16] = experiment: In vivo activity against human A431 epidermoid xenograft, weight change after 9 mg/kg sc dose for 1-27 days; format: functional, organism-based; set-up: dose 9 mg/kg
How it was run: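 Nude mice (NCr nu/nu, 18-22 g) bearing sc A431 fragments in the right axilla (day 0) received continuous sc infusion from an Alzet miniosmotic pump implanted under ketamine-xylazine. Pumps were removed or replaced under lidocaine-epinephrine for longer therapy, in 7-day and 27-day studies. Daily dose was the maximum deliverable without significant precipitation. Weight change was taken as the maximum treatment-related loss.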

[17] = Inhibition of DNA synthesis; format: functional; how it was run: as §6
MCF7 [18] = experiment: In vivo activity against human MCF-7 xenograft, weight change after 12.0 mg/kg ip dose for 5-11 days; format: functional; details: route intraperitoneal; how it was run: as §4
B16 [19] = experiment: In vivo activity against murine B16 melanoma, percent treated/control tumor mass at 3.0 mg/kg ip dose for 9 days; format: functional, Mus musculus; details: route intraperitoneal; how it was run: as §3
C6 [20] = experiment: In vivo activity against C6 glioma xenograft, tumor growth delay (T-C, days) at 5 mg/kg ip dose for 9 days; details: route intraperitoneal
MCF7 [21] = experiment: In vivo activity against human MCF-7 xenograft, net cell kill at 3.0 mg/kg administered intraperitoneally at 4 hour intervals 3x a day for 5-11 days; format: functional; details: route intraperitoneal
How it was run: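 Nude mice (NCr nu/nu), 18-22 g, randomized and implanted on day 0 with serially passaged MCF-7 tumor (sc fragments in right axilla or ip cells). Compound was given ip bolus q4h ×3 daily, by average cage weight. Vehicle was distilled H2O or 10% DMA in 50 mM lactic acid, pH 4.0. Net cell kill = log tumor-burden reduction between first and last treatments.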

In the case of `NC(Cc1c(SSc2[nH]c3ccccc3c2CC(N)C(=O)NCc2ccccc2)[nH]c2ccccc12)C(=O)NCc1ccccc1` (configuration not stated), the Net cell kill (A-431 [1]) was -0.6 log10, the pKi [2] was 4.67 and the Weight change (Colon 26 [3]) was 0.8 g. For the same compound, the Weight change (M5076) was -0.5 g, the Weight change (MCF7 [4]) was “Weight gain” and the Net cell kill (B16 [5]) was -1.3 log10. It also gave a Weight change (B16 [6]) of 1.4 g, a pIC50 [7] of 5.70 and a Net cell kill (A-431 [8]) of -0.2 log10. It also gave a T-C (MCF7 [9]) of 0 days, a T-C (A-431 [10]) of 1.9 days and a Net cell kill (B16 [11]) of -1.3 log10. The Weight change (C6 [12]) was “Weight gain”, the pIC50 [13] was 5.21 and the pKi [14] was 4.71. The Net cell kill (Colon 26 [15]) was -0.2 log10, the Weight change (A-431 [16]) was “Weight gain” and the pIC50 [17] was 5.60. For the same compound, the Weight change (MCF7 [18]) was -0.4 g, the T/C (B16 [19]) was 100% and the T-C (C6 [20]) was 0 days. For the same compound, the Net cell kill (MCF7 [21]) was -1.2 log10.
